Test system: Fibroblast
Test: Multiplex assay against human fibroblast
Format: toxicity, cell-based
Summary of the method: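 Values for tubulin, mitochondrial-mass and membrane-permeability phenotypes are per cents of cells with healthy nuclei. These cells were identified by CellPathfinder machine-learning gating of live cells that had been stained at seeding with Hoechst33342, BioTracker Green Microtubule Cytoskeleton Dye, MitoTracker Red and Annexin V Alexa Fluor 680 and imaged on a CQ1 microscope at 37°C and 5% CO2 after compound addition. The gating first set Hoechst high-intensity objects apart from normal cells, then split normal cells into healthy, pyknosed or fragmented nuclei, and pyknosed cells into mitotic or apoptotic.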

[1] = 12 h, 1 µM, compound concentration 1 uM, replicate 1
[2] = 12 h, 1 µM, compound concentration 1 uM, replicate 2
[3] = 12 h, 10 µM, compound concentration 10 uM, replicate 1
[4] = 12 h, 10 µM, compound concentration 10 uM, replicate 2
[5] = 24 h, 1 µM, compound concentration 1 uM, replicate 1
[6] = 24 h, 1 µM, compound concentration 1 uM, replicate 2
[7] = 24 h, 10 µM, compound concentration 10 uM, replicate 1
[8] = 24 h, 10 µM, compound concentration 10 uM, replicate 2
[9] = 48 h, 1 µM, compound concentration 1 uM, replicate 1
[10] = 48 h, 1 µM, compound concentration 1 uM, replicate 2
[11] = 48 h, 10 µM, compound concentration 10 uM, replicate 1
[12] = 48 h, 10 µM, compound concentration 10 uM, replicate 2

In the case of `CCn1c(-c2nonc2N)nc2cnc(Oc3cccc(NC(=O)c4ccc(OCCN5CCOCC5)cc4)c3)cc21` [GSK-269962A], the “Population Apoptotic (%)” value [1] is reported as 50%, the “Population Fragmented Nuclei (%)” value [1] is reported as 29% and the “Population Healthy Nuclei (%)” value [1] is reported as 36%. The “Population Hoechst High Intensity Objects (%)” value [1] was 12%, the “Population Membrane Permeable-Phenotype (%)” value [1] was 22% and the “Population Mitochondria Different-Phenotype (%)” value [1] was 2%. For the same molecule, the “Population Mitotic Cells (%)” value [1] was 50%, the “Population Normal (%)” value [1] was 87% and the “Population Pyknosed Nuclei (%)” value [1] was 33%. The “Population Tubulin-Different-Phenotype (%)” value [1] was 46%, the “Total Cell Count” value [1] was 141 and the “Population Apoptotic (%)” value [2] was 20%. For the same molecule, the “Population Fragmented Nuclei (%)” value [2] was 20%, the “Population Healthy Nuclei (%)” value [2] was 72% and the “Population Hoechst High Intensity Objects (%)” value [2] was 2%. The “Population Membrane Permeable-Phenotype (%)” value [2] was 14%, the “Population Mitochondria Different-Phenotype (%)” value [2] was 16% and the “Population Mitotic Cells (%)” value [2] was 80%. The “Population Normal (%)” value [2] was 97%, the “Population Pyknosed Nuclei (%)” value [2] was 7% and the “Population Tubulin-Different-Phenotype (%)” value [2] was 14%. The “Total Cell Count” value [2] was 45, the “Population Apoptotic (%)” value [3] was 55% and the “Population Fragmented Nuclei (%)” value [3] was 40%. For the same molecule, the “Population Healthy Nuclei (%)” value [3] was 28%, the “Population Hoechst High Intensity Objects (%)” value [3] was 12% and the “Population Membrane Permeable-Phenotype (%)” value [3] was 21%. For the same molecule, the “Population Mitochondria Different-Phenotype (%)” value [3] was 47%, the “Population Mitotic Cells (%)” value [3] was 44% and the “Population Normal (%)” value [3] was 87%. For the same molecule, the “Population Pyknosed Nuclei (%)” value [3] was 30%, the “Population Tubulin-Different-Phenotype (%)” value [3] was 83% and the “Total Cell Count” value [3] was 216. For the same molecule, the “Population Apoptotic (%)” value [4] was 31%, the “Population Fragmented Nuclei (%)” value [4] was 20% and the “Population Healthy Nuclei (%)” value [4] was 57%. For the same molecule, the “Population Hoechst High Intensity Objects (%)” value [4] was 7%, the “Population Membrane Permeable-Phenotype (%)” value [4] was 45% and the “Population Mitochondria Different-Phenotype (%)” value [4] was 97%. For the same molecule, the “Population Mitotic Cells (%)” value [4] was 68%, the “Population Normal (%)” value [4] was 92% and the “Population Pyknosed Nuclei (%)” value [4] was 22%. The “Population Tubulin-Different-Phenotype (%)” value [4] was 100%, the “Total Cell Count” value [4] was 71 and the “Population Apoptotic (%)” value [5] was 47%. For the same molecule, the “Population Fragmented Nuclei (%)” value [5] was 21%, the “Population Healthy Nuclei (%)” value [5] was 47% and the “Population Hoechst High Intensity Objects (%)” value [5] was 14%. For the same molecule, the “Population Membrane Permeable-Phenotype (%)” value [5] was 19%, the “Population Mitochondria Different-Phenotype (%)” value [5] was 9% and the “Population Mitotic Cells (%)” value [5] was 52%. The “Population Normal (%)” value [5] was 85%, the “Population Pyknosed Nuclei (%)” value [5] was 31% and the “Population Tubulin-Different-Phenotype (%)” value [5] was 41%. The “Total Cell Count” value [5] was 126, the “Population Apoptotic (%)” value [6] was 75% and the “Population Fragmented Nuclei (%)” value [6] was 11%. The “Population Healthy Nuclei (%)” value [6] was 77%, the “Population Hoechst High Intensity Objects (%)” value [6] was 2% and the “Population Membrane Permeable-Phenotype (%)” value [6] was 1%. The “Population Mitochondria Different-Phenotype (%)” value [6] was 10%, the “Population Mitotic Cells (%)” value [6] was 25% and the “Population Normal (%)” value [6] was 97%. For the same molecule, the “Population Pyknosed Nuclei (%)” value [6] was 11%, the “Population Tubulin-Different-Phenotype (%)” value [6] was 14% and the “Total Cell Count” value [6] was 59. For the same molecule, the “Population Apoptotic (%)” value [7] was 57%, the “Population Fragmented Nuclei (%)” value [7] was 37% and the “Population Healthy Nuclei (%)” value [7] was 42%. For the same molecule, the “Population Hoechst High Intensity Objects (%)” value [7] was 12%, the “Population Membrane Permeable-Phenotype (%)” value [7] was 11% and the “Population Mitochondria Different-Phenotype (%)” value [7] was 58%. For the same molecule, the “Population Mitotic Cells (%)” value [7] was 42%, the “Population Normal (%)” value [7] was 87% and the “Population Pyknosed Nuclei (%)” value [7] was 20%. For the same molecule, the “Population Tubulin-Different-Phenotype (%)” value [7] was 81%, the “Total Cell Count” value [7] was 258 and the “Population Apoptotic (%)” value [8] was 53%. The “Population Fragmented Nuclei (%)” value [8] was 30%, the “Population Healthy Nuclei (%)” value [8] was 52% and the “Population Hoechst High Intensity Objects (%)” value [8] was 5%. For the same molecule, the “Population Membrane Permeable-Phenotype (%)” value [8] was 67%, the “Population Mitochondria Different-Phenotype (%)” value [8] was 97% and the “Population Mitotic Cells (%)” value [8] was 46%. The “Population Normal (%)” value [8] was 94%, the “Population Pyknosed Nuclei (%)” value [8] was 17% and the “Population Tubulin-Different-Phenotype (%)” value [8] was 100%. The “Total Cell Count” value [8] was 73, the “Population Apoptotic (%)” value [9] was 57% and the “Population Fragmented Nuclei (%)” value [9] was 28%. The “Population Healthy Nuclei (%)” value [9] was 58%, the “Population Hoechst High Intensity Objects (%)” value [9] was 11% and the “Population Membrane Permeable-Phenotype (%)” value [9] was 12%. The “Population Mitochondria Different-Phenotype (%)” value [9] was 3%, the “Population Mitotic Cells (%)” value [9] was 42% and the “Population Normal (%)” value [9] was 88%. The “Population Pyknosed Nuclei (%)” value [9] was 13%, the “Population Tubulin-Different-Phenotype (%)” value [9] was 29% and the “Total Cell Count” value [9] was 120. The “Population Apoptotic (%)” value [10] was 66%, the “Population Fragmented Nuclei (%)” value [10] was 27% and the “Population Healthy Nuclei (%)” value [10] was 69%. The “Population Hoechst High Intensity Objects (%)” value [10] was 12%, the “Population Membrane Permeable-Phenotype (%)” value [10] was 3% and the “Population Mitochondria Different-Phenotype (%)” value [10] was 0%. For the same molecule, the “Population Mitotic Cells (%)” value [10] was 33%, the “Population Normal (%)” value [10] was 87% and the “Population Pyknosed Nuclei (%)” value [10] was 3%. For the same molecule, the “Population Tubulin-Different-Phenotype (%)” value [10] was 22%, the “Total Cell Count” value [10] was 96 and the “Population Apoptotic (%)” value [11] was 50%. The “Population Fragmented Nuclei (%)” value [11] was 36%, the “Population Healthy Nuclei (%)” value [11] was 50% and the “Population Hoechst High Intensity Objects (%)” value [11] was 20%. For the same molecule, the “Population Membrane Permeable-Phenotype (%)” value [11] was 6%, the “Population Mitochondria Different-Phenotype (%)” value [11] was 38% and the “Population Mitotic Cells (%)” value [11] was 50%. The “Population Normal (%)” value [11] was 79%, the “Population Pyknosed Nuclei (%)” value [11] was 13% and the “Population Tubulin-Different-Phenotype (%)” value [11] was 80%. For the same molecule, the “Total Cell Count” value [11] was 240, the “Population Healthy Nuclei (%)” value [12] was 58% and the “Population Hoechst High Intensity Objects (%)” value [12] was 22%. The “Population Membrane Permeable-Phenotype (%)” value [12] was 3%, the “Population Mitochondria Different-Phenotype (%)” value [12] was 17% and the “Population Normal (%)” value [12] was 77%. For the same molecule, the “Population Pyknosed Nuclei (%)” value [12] was 4%, the “Population Tubulin-Different-Phenotype (%)” value [12] was 86% and the “Total Cell Count” value [12] was 172.
